# Screening data as filed in PubChem.
# Rows were chosen to be rich in hits. Some 4% of all compounds tested hit in one or more screens of this group.
# Statin myotox sup: suppressors of statin myotoxicity in C2C12 myotubes, primary screen, cell-based, single point, plate reader; rescue of ATP level, % at 7.49 µM; AID 602340, 2012; 0.78% of 330,000 active; C2C12 myotubes + simvastatin, ATP luminescence, 48 h; scaled: DMSO 0, geranylgeraniol control 100;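 active = mean ATP rescue above about 67%, or every replicate alone reaching that limit, limit read from the data, passing the limit was not always enough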;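 also: myotubes were challenged with 10 µM simvastatin during compound exposure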
# rRNA inh HTS: reduced GFP signal of wild-type E. coli, primary screen, bacterial rRNA inhibitor project, GFP/RFP fluorescence, OD600, single point; E. coli WT GFP vs humanized-ribosome RFP mutants, 24 h; active compounds read low; DMSO median 0, no signal -100; GFP signal change (wild-type ribosome), % (concentration not given with the values); 1.6% of 350,000 active; AID 720706, 2013;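 active = significant combined selectivity score with lowered wild-type GFP, culture density cut under 30%, mutant RFP and density less affected; inactive = any of these conditions unmet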
# E-sel inducer: E-selectin induction in HUVECs, primary screen, imaging, HUVEC, immunofluorescence imaging, single point. P16581. normalized: neutral wells 0, TNF-alpha wells 100. activation, % at 7.58 µM. 0.37% of 260,000 active. AID 686992, 2013;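 active = mean E-selectin-positive cell signal at least 10% of the positive control, reached in at least 60% of replicates, without over 20% cell loss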
# Target sequence (P16581 whole entry, looked up): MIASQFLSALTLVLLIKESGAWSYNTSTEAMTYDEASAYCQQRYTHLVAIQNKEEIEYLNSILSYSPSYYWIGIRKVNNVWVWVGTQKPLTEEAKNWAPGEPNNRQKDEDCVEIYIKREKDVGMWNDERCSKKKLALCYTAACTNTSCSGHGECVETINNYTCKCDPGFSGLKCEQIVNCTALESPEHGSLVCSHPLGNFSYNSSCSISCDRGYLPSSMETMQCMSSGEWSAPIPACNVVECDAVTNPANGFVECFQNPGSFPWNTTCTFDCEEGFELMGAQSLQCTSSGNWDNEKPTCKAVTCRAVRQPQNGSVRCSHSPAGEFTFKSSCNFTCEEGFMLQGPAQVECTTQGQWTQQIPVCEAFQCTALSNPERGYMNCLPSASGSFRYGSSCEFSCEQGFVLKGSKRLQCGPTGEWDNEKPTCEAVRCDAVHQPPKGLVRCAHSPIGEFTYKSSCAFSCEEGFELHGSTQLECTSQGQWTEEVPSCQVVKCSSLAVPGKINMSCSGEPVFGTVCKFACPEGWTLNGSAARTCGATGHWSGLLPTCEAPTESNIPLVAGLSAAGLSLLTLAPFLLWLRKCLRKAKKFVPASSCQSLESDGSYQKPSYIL
#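 Read-out basis: % PE-positive cells; Test system: HUVEC primary endothelial cells; Technique: immunofluorescence imaging; Dosing: single-point compound dose.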
# FGF22 binding: binders of human FGF22 protein, primary screen, FGF22 synaptogenesis inhibitor project, biophysical, thermal shift, single point; Fibroblast growth factor 22 (Homo sapiens), Q9HCT0; recombinant FGF22 thermal shift, SYPRO orange fluorescence; percent of sucrose octasulfate shift, DMSO zero; activity (Tm shift, normalised), % at 9.99 µM; 1.5% of 340,000 active;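 active = mean Tm shift, scaled 0 neutral to 100 positive control, at about 1.3% or above, every replicate too, limit read from the data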
# SIRT5 block: SIRT5 desuccinylase inhibitors, primary screen, biochemical, fluorescence imaging, single point, set 5; Purified SirT5, succinyl-peptide AMC, trypsin-coupled fluorescence; NAD-dependent protein deacylase sirtuin-5, mitochondrial (Homo sapiens), Q9NXA8; 1.1% of 330,000 active; inhibition, % at 15 µM; in the data active = inhibition above about 15%
# FN deposition inh: inhibitors of fibronectin matrix deposition, primary screen, AH1F cells, Alexa488-fibronectin fluorescence, plate reader. AH1F fibroblasts, overnight. inhibition, % at 12.6 µM. 0.086% of 350,000 active. AID 743247, 2014;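 active = mean inhibition across replicates of 30% or more, regardless of how many single replicates reach that level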;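 also: positive control wells lacked labelled fibronectin entirely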
#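 Assay system: AH1F fibroblasts / Quantity: 10000 cells per well / Medium: DMEM plus 2% serum, read in PBS / Reagent: labelled fibronectin 24 nM / Dosing: single dose, pinned / Times: 1 h cell attachment, overnight exposure to compound and label / Signal: fluorescence, ex 485 nm, em 525 nm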
# * marks the source's active call; other numbers are inactive results; . = not tested or not shown.
SMILES,Statin myotox sup,rRNA inh HTS,E-sel inducer,FGF22 binding,SIRT5 block,FN deposition inh
O=C(COC(=O)/C=C/c1cccc(Br)c1)NC1CCCC1,-1,.,.,0,-2,0
COC(=O)CSC1=C(C#N)C(c2ccc3c(c2)OCO3)C2=C(CCCC2=O)N1 (centres undefined),3,.,.,.,.,.
CCCNC(=O)N1CC2(C1)CN(Cc1ccccn1)[C@H](CO)c1c2c2ccc(OC)cc2n1C,.,1,0,0,-8,.
CC(=O)N1c2ccc(S(=O)(=O)NCCC(=O)NCc3ccc(Cl)cc3)cc2CC1C (centres undefined),12,2,.,0,-4,4
CCOc1ccc(NC(=O)CSc2nc3ccsc3c(=O)n2CCCCC(=O)O)cc1,2,-1,0,0,.,-6
CC(C)CCNC(=O)NC(=O)CSc1nnc2ccccn12,14,.,.,.,.,.
OC(CN1CCc2ccccc2C1)c1ccccc1 (centres undefined),.,9,6,0,-2,6
COc1ccccc1NC(=O)CCS(=O)(=O)c1ccccc1,.,19,.,0,.,3
c1ccc(CNc2nc(NCc3cccs3)nc3ccsc23)cc1,4,-65,.,0,-1,0
Cc1ccc(OCC(=O)N/N=C\c2ccc(O)c([N+](=O)[O-])c2)c([N+](=O)[O-])c1,.,12,2,0,2,1
CCCC(=O)N1CCN(c2ccc(NC(=S)NC(=O)c3cccc(C)c3)cc2)CC1,.,-20*,.,0,-5,.
COc1ccc(C(CNC(=O)C(CC(C)C)NS(=O)(=O)c2ccc(C)cc2)N2CCOCC2)cc1 (centres undefined),19,4,.,0,22*,5
C[C@H](CO)N1C[C@H](C)[C@H](CN(C)S(=O)(=O)c2cn(C)cn2)Oc2ccc(NC(=O)C3CCCCC3)cc2C1=O,20,1,0,0,-2,4
O=C(CSc1nc2[nH]c(=O)cc(O)c2s1)Nc1nncs1,14,4,.,0,-3,1
Cc1cccc(S(=O)(=O)N2CC[C@@H]3[C@H](CO)Nc4ccc(C#Cc5ccc(F)cc5)cc4[C@@H]32)c1,-4,-7,-1,0,6,-10
COc1ccccc1C#Cc1ccc([C@@H]2[C@@H](C#N)N(C(=O)C3CCCCC3)[C@H]2CO)cc1,-180,0,.,0,0,-2
O=C(C[C@H]1C[C@H]2c3cc(NC(=O)Nc4ccc(C(F)(F)F)cc4)ccc3O[C@H]2[C@@H](CO)O1)NCc1cc(F)ccc1F,4,7,6,0,0,.
CC(=O)Nc1cccc(-c2csc(NCc3ccccc3)n2)c1,.,-30*,4,0,0,1
O=C(O)C(Cc1c[nH]c2ccccc12)NS(=O)(=O)c1ccc(Cl)cc1 (centres undefined),-9,20,9,43*,-6,-13
CCCCN1C(=O)C(CC(=O)NCc2ccco2)CC(C(=O)N(CC)CC)=C1C (centres undefined),-9,9,0,43*,.,-7
CC(=O)N1[C@@H]2CN(S(C)(=O)=O)C[C@H]1C2c1ccccc1 (some centres undefined),.,1,.,.,.,-5
Cc1ccccc1OCCNC(=O)CNC(=O)c1ccccc1O,.,-27*,.,0,0,.
COc1cc(OC)cc(-c2nc(N)n[nH]2)c1,106*,.,.,.,.,.
COc1ccc(CN2C[C@H](C)[C@@H](OC)CN(C)C(=O)c3cc(NC(=O)c4nc5ccccc5s4)ccc3OC[C@@H]2C)cc1,28,-2,0,0,.,-12
CCN1CCc2c(sc(NC(=O)c3ccc(S(=O)(=O)N(C)CC4CCCO4)cc3)c2C(N)=O)C1 (centres undefined),-2,-8,0,0,24*,1
OC(c1ccc(Cl)cc1)c1nccc2ccccc12 (centres undefined),7,-22*,0,0,-1,1
Cc1ccc(C2CC(=O)Oc3cc(C)cc(C)c32)cc1 (centres undefined),5,-47,-6,0,-1,.
C[C@H]1CN([C@@H](C)CO)C(=O)Cc2cc(N(C)C)ccc2O[C@@H]1CN(C)S(C)(=O)=O,11,-1,0,0,1,1
CC(C)NC(=O)Nc1ccc2c(c1)C(=O)N([C@@H](C)CO)C[C@@H](C)[C@H](CN(C)S(=O)(=O)c1cccs1)O2,.,-2,-2,.,.,1
COc1cc(CNCCCN2CCOCC2)ccc1OCC(=O)NC(C)(C)C,.,25,.,44*,0,5
